The values that follow come from ChEMBL document CHEMBL2331184, “The synthesis and SAR of calcitonin gene-related peptide (CGRP) receptor antagonists derived from tyrosine surrogates. Part 2” (Bioorg Med Chem Lett, 2013).

The structures appear in SMILES notation. Activity calls are given as the source filed them. The calls are words filed in the database; no cut-off is given here.

Series [1] in a line: Reversal of CGRP-induced dilation on human intracranial arteries. Format: functional, Artery. The method, boiled down:
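Ex vivo human intracranial artery rings were mounted between two wire hooks on a force transducer to record tone. Rings were precontracted with 10 mM KCl and fully dilated with 1 nM haCGRP. Dilation was then reversed by cumulative half-log additions of antagonist.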

In series [2] the target is Calcitonin gene-related peptide type 1 receptor (Homo sapiens) (UniProt Q16602). Description: (§1) Antagonist activity at CGRP receptor in human SK-N-MC cells assessed as inhibition of […]-induced cAMP production. Type of series: functional, cell-based. The method, boiled down: (§2)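 Concentration-dependent inhibition of CGRP-stimulated cAMP production measured in SK-N-MC cells expressing the human CGRP receptor. Value reported as EC50.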
Sequence of Calcitonin gene-related peptide type 1 receptor (Homo sapiens) (Q16602 whole entry): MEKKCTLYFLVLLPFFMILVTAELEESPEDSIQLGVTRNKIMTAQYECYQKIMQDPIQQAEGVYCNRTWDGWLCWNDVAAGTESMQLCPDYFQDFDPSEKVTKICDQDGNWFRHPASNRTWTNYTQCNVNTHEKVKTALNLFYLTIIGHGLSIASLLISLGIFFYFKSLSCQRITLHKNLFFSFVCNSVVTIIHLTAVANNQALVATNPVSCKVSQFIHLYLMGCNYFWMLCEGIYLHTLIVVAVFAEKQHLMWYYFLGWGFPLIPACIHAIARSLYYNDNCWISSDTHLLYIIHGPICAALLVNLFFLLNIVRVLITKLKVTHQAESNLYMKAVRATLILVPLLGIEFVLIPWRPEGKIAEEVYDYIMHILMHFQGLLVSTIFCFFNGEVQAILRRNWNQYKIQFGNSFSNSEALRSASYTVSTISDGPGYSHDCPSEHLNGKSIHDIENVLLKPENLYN

For another series, the target named is CYP3A4 (Homo sapiens, UniProt P08684). In words: (§3) Inhibition of CYP3A4 (unknown origin) using 7-benzyloxy-4-trifluoromethylcoumarin as substrate. Type of series: ADME. The conditions noted are these: probe 7-benzyloxy-4-trifluoromethylcoumarin.
Sequence of CYP3A4 (P08684 whole entry): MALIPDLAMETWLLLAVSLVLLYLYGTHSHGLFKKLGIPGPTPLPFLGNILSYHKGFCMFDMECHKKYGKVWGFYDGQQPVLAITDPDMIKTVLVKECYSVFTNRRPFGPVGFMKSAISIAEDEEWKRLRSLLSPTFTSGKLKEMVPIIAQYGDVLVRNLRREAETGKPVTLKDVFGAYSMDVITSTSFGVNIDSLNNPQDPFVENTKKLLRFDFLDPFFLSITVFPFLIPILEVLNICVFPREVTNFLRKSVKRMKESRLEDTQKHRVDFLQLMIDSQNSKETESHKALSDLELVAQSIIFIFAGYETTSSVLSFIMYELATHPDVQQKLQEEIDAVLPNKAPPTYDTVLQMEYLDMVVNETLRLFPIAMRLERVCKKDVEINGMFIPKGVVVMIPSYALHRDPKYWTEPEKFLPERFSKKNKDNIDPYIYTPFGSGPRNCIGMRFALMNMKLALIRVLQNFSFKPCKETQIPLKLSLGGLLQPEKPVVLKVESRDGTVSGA
For series [3], the target named is T1, Calcitonin gene-related peptide type 1 receptor (Homo sapiens, UniProt O60894+Q16602). In words: Binding affinity to CGRP receptor (unknown origin).
T1 sequence (Q16602 whole entry, one chain of several): as the sequence (Q16602 whole entry) above
Series [4] can be described thus: Plasma concentration in marmoset at 0.03 g/kg, sc after 60 mins. Type of series: ADME, organism-based, Callithrix jacchus. The settings on record: 30 mg/kg. Summed up: (§4)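 Marmosets were anesthetized. Facial blood flow was raised by iv haCGRP (10 µg/kg) given at −30, 15, 60 and 105 min and read by laser Doppler flowmetry. The antagonist (racemate) was given SC at 0 min and compared with vehicle-treated animals, n = 5. Plasma levels were taken at 15, 60 and 105 min.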

Series [5] can be described thus: Plasma concentration in marmoset at 0.03 g/kg, sc after 105 mins. Format: ADME, organism-based, Callithrix jacchus. The conditions noted are these: 30 mg/kg. The method, boiled down:
as §4

Series [6] is described as follows: Plasma concentration in marmoset at 0.03 g/kg, sc after 15 mins. Type of series: ADME, organism-based, Callithrix jacchus. The conditions noted are these: 30 mg/kg. The method, boiled down:
as §4

The next series relates to Callithrix jacchus. Description: Inhibition of CGRP-induced increases in marmoset facial blood flow at 0.03 g/kg, sc after 60 to 105 mins by doppler flowmetry. Type of series: functional, organism-based. Summed up:
as §4

The target of series [7] is T2, Cytochrome P450 3A4 (Homo sapiens, UniProt P08684). Described as §3. Type of series: ADME.
T2 sequence (P08684 whole entry): as the sequence (P08684 whole entry) above
The target in series [8] is T2, Cytochrome P450 3A4. In words: Inhibition of CYP3A4 (unknown origin) using 7-benzyloxy-resorufin as substrate. Format: ADME.
Series [9] addresses T1, Calcitonin gene-related peptide type 1 receptor. The series is described as §1. Type of series: functional, cell-based. The method, boiled down: as §2
The target in series [10] is T3, Nuclear receptor subfamily 1 group I member 2 (Homo sapiens, UniProt O75469).
T3 sequence (O75469 whole entry): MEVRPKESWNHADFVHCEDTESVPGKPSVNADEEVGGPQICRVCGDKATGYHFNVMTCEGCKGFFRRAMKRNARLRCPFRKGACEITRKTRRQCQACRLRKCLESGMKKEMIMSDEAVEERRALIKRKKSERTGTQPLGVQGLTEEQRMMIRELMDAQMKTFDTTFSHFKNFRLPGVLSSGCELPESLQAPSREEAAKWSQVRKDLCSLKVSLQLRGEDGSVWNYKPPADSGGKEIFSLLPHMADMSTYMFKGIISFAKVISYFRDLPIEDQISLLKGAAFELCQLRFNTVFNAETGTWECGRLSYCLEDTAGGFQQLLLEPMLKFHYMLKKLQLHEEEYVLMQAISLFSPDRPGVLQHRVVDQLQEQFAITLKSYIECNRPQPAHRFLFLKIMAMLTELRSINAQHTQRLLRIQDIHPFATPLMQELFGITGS
Description: Activation of PXR (unknown origin).

The subject of the next series is Salmonella typhimurium. In words: Genotoxicity in Salmonella typhimurium by Ames test. Format: toxicity, organism-based. The conditions noted are these: salmonella enterica subsp. enterica serovar typhimurium. (In general: The Ames test uses bacterial strains that need an amino acid and regain growth without it when mutated back.)
Series [11] can be described thus: Tmax in rabbit at 0.6 mg/kg administered intranasally. Format: ADME, organism-based, Oryctolagus cuniculus. Also noted: dose 0.6 mg/kg. The conditions noted are these: in vivo, inhaled or intranasal. The method, boiled down:
(§5)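 Rabbits were dosed intranasally with a spray of a 10 mg/mL aqueous solution of the HCl salt, at 0.6 mg/kg. […] Intranasal bioavailability was derived from these plasma levels.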

Series [12] in a line: Bioavailability in rabbit at 0.6 mg/kg administered intranasally. Type of series: ADME, organism-based, Oryctolagus cuniculus. The conditions noted are these: in vivo, inhaled or intranasal. The method, boiled down: as §5
A short description of series [13]: Aqueous solubility of the compound at pH 4.0 to 6.2. Type of series: physicochemical. The settings on record: aqueous solution.

`O=C(N[C@H](Cc1ccc2[nH]ncc2c1)C(=O)N1CCC(N2CCCCC2)CC1)N1CCC(N2Cc3ccccc3NC2=O)CC1`: the 50% effective concentration (EC50) (commonly the concentration that produces a half-maximal response) in [1] was 1.2 nM. Moreover, the inhibition result in series [2] is “Active”. The IC50 – broadly, the concentration needed to halve the response being measured – against CYP3A4 was more than 40000 nM.
In the case of `O=C(N[C@H](Cc1cc2oc(=O)[nH]c2cc1Br)C(=O)N1CCC(N2CCCCC2)CC1)N1CCC(N2Cc3ccccc3NC2=O)CC1`, the inhibition entry in series [2] was “Active”. In series [3], the inhibitory constant (Ki) (usually the equilibrium dissociation constant of an inhibitor or competing ligand from its target) came to 0.14 nM.
In [4], `Cc1cc(CC(NC(=O)N2CCC(N3Cc4ccccc4NC3=O)CC2)C(=O)N2CCC(N3CCCCC3)CC2)cc2cn[nH]c12` (racemic) showed a concentration at 1 h of 13 nM. Moreover, in series [5], the concentration at 1.75 h stood at 11 nM. Besides, in series [6], the concentration at 0.25 h came out at 4.7 nM. Also, the inhibition entry (in the series with Callithrix jacchus; in series [2]) was “Active” in each case. For the same molecule, in series [3], the Ki turned out to be 0.012 nM.
Turning to `O=C(NC(Cc1cc(Cl)c2[nH]ncc2c1)C(=O)N1CCC(N2CCCCC2)CC1)N1CCC(N2Cc3ccccc3NC2=O)CC1` (racemic), the inhibition result in [2] is “Active”. Moreover, the values for the IC50 at Cytochrome P450 3A4 [7] and on Cytochrome P450 3A4 [8] were 13000 nM and 180 nM, respectively. The Ki in [3] came out at 0.011 nM.
With `Cc1cc(C[C@@H](NC(=O)N2CCC(N3Cc4ccccc4NC3=O)CC2)C(=O)N2CCC(N3CCCCC3)CC2)cc2nn[nH]c12`, the inhibition entry in [2] is “Active”.
Turning to `O=C(N[C@H](Cc1cc(Br)c2[nH]c(=O)oc2c1)C(=O)N1CCC(N2CCCCC2)CC1)N1CCC(N2Cc3ccccc3NC2=O)CC1`, the inhibition entry in series [2] was “Active”. Further, the figures for the IC50 against Cytochrome P450 3A4 [7] and against Cytochrome P450 3A4 [8] were more than 40000 nM and 7200 nM, respectively. Moreover, the inhibitory constant (Ki) in series [3] was 0.023 nM.
`CC(C)c1cc(CC(NC(=O)N2CCC(N3Cc4ccccc4NC3=O)CC2)C(=O)N2CCC(N3CCCCC3)CC2)cc2cn[nH]c12` (racemic): the inhibition entry in series [2] is “Active”. The same molecule registered an IC50 at Cytochrome P450 3A4 [8] of 370 nM. Further, the Ki in series [3] came to 0.22 nM.
For `O=C(N[C@H](Cc1cc2oc(=O)[nH]c2cc1Cl)C(=O)N1CCC(N2CCCCC2)CC1)N1CCC(N2Cc3ccccc3NC2=O)CC1`, in series [2], the inhibition entry is “Active”. Further, the half-maximal inhibitory concentration (IC50) against Cytochrome P450 3A4 [7] is more than 40000 nM; on Cytochrome P450 3A4 [8], 5000 nM. In addition, in series [3], the Ki was 0.28 nM.
For the molecule `Cc1cc(C[C@H](NC(=O)N2CCC(N3Cc4ccccc4NC3=O)CC2)C(=O)N2CCC(N3CCCCC3)CC2)cc2cn[nH]c12`, in [2], the inhibition result is “Active”. In addition, in series [3], the Ki came to 27 nM.
As to `Cc1cc(C[C@@H](NC(=O)N2CCC(N3Cc4ccccc4NC3=O)CC2)C(=O)N2CCC(N3CCCCC3)CC2)cc2[nH]nnc12`, the IC50 against Cytochrome P450 3A4 [7] is more than 40000 nM; on Cytochrome P450 3A4 [8], 7300 nM. Also, the inhibitory constant (Ki) in [3] turned out to be 0.015 nM.
Take `O=C(N[C@H](Cc1cc(Cl)c2[nH]c(=O)oc2c1)C(=O)N1CCC(N2CCCCC2)CC1)N1CCC(N2Cc3ccccc3NC2=O)CC1`: the inhibition result in series [2] is “Active”. Moreover, the IC50 on Cytochrome P450 3A4 [7] is more than 40000 nM; at Cytochrome P450 3A4 [8], 17000 nM. Also, the inhibition constant Ki in series [3] amounted to 0.039 nM.
On the same counts, the results for `CCc1cc(CC(NC(=O)N2CCC(N3Cc4ccccc4NC3=O)CC2)C(=O)N2CCC(N3CCCCC3)CC2)cc2c(C)n[nH]c12` (racemic) are “Active”, more than 40000 nM, 6900 nM and 0.048 nM.
In the case of `Cc1cc(C[C@@H](NC(=O)N2CCC(N3Cc4ccccc4NC3=O)CC2)C(=O)N2CCC(N3CCCCC3)CC2)cc2cn[nH]c12` [listing 1 of 2 here], the inhibition entry in [2] was “Active”.
As for `CCc1cc(CC(NC(=O)N2CCC(N3Cc4ccccc4NC3=O)CC2)C(=O)N2CCC(N3CCCCC3)CC2)cc2cn[nH]c12` (racemic), the inhibition entry in series [2] was “Active”. For the same molecule, the values for the IC50 against Cytochrome P450 3A4 [7] and against Cytochrome P450 3A4 [8] were 25000 nM and 450 nM, respectively. In addition, the Ki in series [3] stood at 0.005 nM.
Regarding `O=C(N[C@H](Cc1cc(I)c2[nH]c(=O)oc2c1)C(=O)N1CCC(N2CCCCC2)CC1)N1CCC(N2Cc3ccccc3NC2=O)CC1`, the inhibition entry in series [2] was “Active”. In addition, the IC50 against Cytochrome P450 3A4 [7] was 32000 nM; on Cytochrome P450 3A4 [8], 5500 nM. In addition, the Ki in series [3] was determined as 0.055 nM.
As to `Cc1cc(C[C@@H](NC(=O)N2CCC(N3Cc4ccccc4NC3=O)CC2)C(=O)N2CCC(N3CCCCC3)CC2)cc2cn[nH]c12` [listing 2 of 2 here], the concentration giving a half-maximal response (EC50) is 0.05 nM in series [1] and 0.017 nM in series [9]. In series [3], the Ki came to 0.0073 nM.
As for `N#Cc1cc(C[C@@H](NC(=O)N2CCC(N3Cc4ccccc4NC3=O)CC2)C(=O)N2CCC(N3CCCCC3)CC2)cc2oc(=O)[nH]c12`, the inhibition entry in series [2] was “Active”. Also, the inhibition constant (Ki) in [3] is 11 nM.
For the molecule `Cc1cc(C[C@@H](NC(=O)N2CCC(N3Cc4ccccc4NC3=O)CC2)C(=O)N2CCC(N3CCCCC3)CC2)c(Cl)c2cn[nH]c12`, the inhibition entry in [2] is “Active”. In addition, the figures for the IC50 against Cytochrome P450 3A4 [7] and on Cytochrome P450 3A4 [8] were 3500 nM and 1600 nM, respectively. The Ki in series [3] was determined as 0.032 nM.
Take `Cc1cc(C[C@@H](NC(=O)N2CCC(N3Cc4ccccc4NC3=O)CC2)C(=O)N2CCC(N3CCCCC3)CC2)cc2cn[nH]c12.Cl`: the Activity result in series [10] is “Not Active”; with Salmonella typhimurium it was “Non-toxic”. Besides, the Tmax (as a rule, the time at which the peak concentration occurs) in series [11] is 10 min. Besides, in series [12], the bioavailability – broadly, the share of a dose that reaches the circulation, judged against a reference dose that is usually intravenous – was found to be 42%. Also, the solubility (commonly the concentration that dissolves in the medium under given conditions) in series [13] was found to be 13 mg/mL.
